# Experimental data: ChEMBL document CHEMBL3108739, “Activation and inhibition of thermosensitive TRP channels by voacangine, an alkaloid present in Voacanga africana, an African tree” (J Nat Prod, 2014)
# Activity calls are given as the source filed them. The rule behind the calls is not given here.
# Target: Transient receptor potential cation channel subfamily A member 1 (Homo sapiens, UniProt O75762)
# Test: Agonist activity at TRPA1 isolated from human W138 cells expressed in HEK293T cells assessed as intracellular Ca2+ influx at 100 uM by Fluo-4 AM staining-based fluorescence analysis
# Assay type: cell-based
# Procedure, shortened: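 Tetracycline-induced (1 μg/mL) stable hTRPA1 in HEK T-REx cells, Fluo-4 AM loaded (3 μM, 1 h, 37 °C) in HEPES buffer pH 7.4 with probenecid; Ca2+ read at 37 °C. Compound 0.01−100 μM; HC-030031 30 μM pretreated 3 min. Responses as % of 5 μM ionomycin or of 100 μM AITC; TREx cells without TRPA1 as control; n = 4−8.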
# Transient receptor potential cation channel subfamily A member 1, sequence (O75762 whole entry): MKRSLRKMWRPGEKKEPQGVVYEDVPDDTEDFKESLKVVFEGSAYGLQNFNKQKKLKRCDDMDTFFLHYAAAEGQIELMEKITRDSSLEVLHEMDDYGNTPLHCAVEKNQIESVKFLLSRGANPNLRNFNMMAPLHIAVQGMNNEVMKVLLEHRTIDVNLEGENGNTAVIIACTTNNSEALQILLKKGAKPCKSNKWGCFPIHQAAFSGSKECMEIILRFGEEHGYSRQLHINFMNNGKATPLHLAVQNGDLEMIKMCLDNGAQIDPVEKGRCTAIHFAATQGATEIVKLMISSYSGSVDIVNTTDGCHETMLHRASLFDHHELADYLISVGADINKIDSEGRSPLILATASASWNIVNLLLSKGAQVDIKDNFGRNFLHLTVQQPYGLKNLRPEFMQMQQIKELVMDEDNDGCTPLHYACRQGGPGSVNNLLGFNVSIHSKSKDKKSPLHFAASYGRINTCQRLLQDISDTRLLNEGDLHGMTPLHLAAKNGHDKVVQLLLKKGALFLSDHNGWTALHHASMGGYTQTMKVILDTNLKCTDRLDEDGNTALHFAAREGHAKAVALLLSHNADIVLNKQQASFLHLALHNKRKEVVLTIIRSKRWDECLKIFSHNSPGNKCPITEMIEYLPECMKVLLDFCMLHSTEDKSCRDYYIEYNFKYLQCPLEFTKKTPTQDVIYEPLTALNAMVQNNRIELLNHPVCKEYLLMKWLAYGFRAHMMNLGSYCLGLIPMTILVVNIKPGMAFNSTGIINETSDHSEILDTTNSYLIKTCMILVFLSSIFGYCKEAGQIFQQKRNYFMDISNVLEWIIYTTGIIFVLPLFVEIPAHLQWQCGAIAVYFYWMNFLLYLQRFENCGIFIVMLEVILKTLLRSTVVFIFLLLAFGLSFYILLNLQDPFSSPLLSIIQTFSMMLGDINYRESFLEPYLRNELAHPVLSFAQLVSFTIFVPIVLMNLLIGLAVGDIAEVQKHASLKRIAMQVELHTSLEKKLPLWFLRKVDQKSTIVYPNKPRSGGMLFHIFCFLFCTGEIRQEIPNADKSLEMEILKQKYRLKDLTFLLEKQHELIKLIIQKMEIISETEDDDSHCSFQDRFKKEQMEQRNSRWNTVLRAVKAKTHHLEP
smiles,measurement,value
CC[C@H]1C[C@@H]2CN3CCc4c([nH]c5ccc(OC)cc45)[C@](C(=O)OC)(C2)[C@H]13 [VOACANGINE],Activity,Active
